Experimental data taken from ChEMBL document CHEMBL1671867, “Novel polymyxin derivatives carrying only three positive charges are effective antibacterial agents” (Antimicrob Agents Chemother, 2008).
≈ marks a conversion by molar mass, not a printed value. One block for each compound: values may come before it. Bridge positions count the residues as written; N and C are the ends. Square brackets hold non-standard residues; d marks the D form. Peptide text beside a SMILES is read from it. * marks the point of attachment. Decanoyl = CCCCCCCCCC(=O)*; Dab = NCC[C@H](N)C(=O)O

Columns and labels:
Format in all cases: functional
Pseudomonas aeruginosa [1] = test: (§1) Antibacterial activity against Pseudomonas aeruginosa ATCC 27853by Etest method in presence of […] NAB739
Pseudomonas aeruginosa [2] = test: as §1; remark: listed apart in the source
Pseudomonas aeruginosa [3] = test: Antibacterial activity against Pseudomonas aeruginosa ATCC 27853by Etest method
Summary of the method: (§2)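 MICs of the antibiotic taken from E-strips on Mueller-Hinton agar, run both with and without peptide. […] Inoculum was prepared per the strip manufacturer, matching CLSI M2-A9.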

Acinetobacter baumannii [4] = test: Antibacterial activity against Acinetobacter baumannii F264 by Etest method in presence of NAB739
Acinetobacter baumannii [5] = test: Antibacterial activity against Acinetobacter baumannii F264 by Etest method in presence of 1 ug/ml NAB739
Acinetobacter baumannii [6] = test: Antibacterial activity against Acinetobacter baumannii F264 by Etest method in presence of 0.5 ug/ml NAB739
Acinetobacter baumannii [7] = test: (§3) Antibacterial activity against Acinetobacter baumannii F264 by Etest method in presence of […] NAB739
Acinetobacter baumannii [8] = test: Antibacterial activity against Acinetobacter baumannii F264 by Etest method
Summary of the method: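 E-strip MIC on Mueller-Hinton agar without added peptide; inoculum per manufacturer, matching CLSI M2-A9.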

Acinetobacter baumannii [9] = test: as §3; remark: listed apart in the source
Acinetobacter baumannii [10] = test: Antibacterial activity against Acinetobacter baumannii ATCC 19606 by Etest method in presence of NAB739
Acinetobacter baumannii [11] = test: Antibacterial activity against Acinetobacter baumannii ATCC 19606 by Etest method in presence of 1 ug/ml NAB739
Acinetobacter baumannii [12] = test: Antibacterial activity against Acinetobacter baumannii ATCC 19606 by Etest method in presence of 0.5 ug/ml NAB739
Acinetobacter baumannii [13] = test: (§4) Antibacterial activity against Acinetobacter baumannii ATCC 19606 by Etest method in presence of […] NAB739
Acinetobacter baumannii [14] = test: as §4; remark: listed apart in the source
Acinetobacter baumannii [15] = test: Antibacterial activity against Acinetobacter baumannii ATCC 19606 by Etest method
Pseudomonas aeruginosa [16] = test: Antibacterial activity against Pseudomonas aeruginosa ATCC 27853by Etest method in presence of 0.5 ug/ml NAB739; summary of the method: as §2
Pseudomonas aeruginosa [17] = test: Antibacterial activity against Pseudomonas aeruginosa ATCC 27853by Etest method in presence of 1 ug/ml NAB739; summary of the method: as §2
Pseudomonas aeruginosa [18] = test: Antibacterial activity against Pseudomonas aeruginosa ATCC 27853by Etest method in presence of 2 ug/ml NAB739
Escherichia coli [19] = test: Antibacterial activity against Escherichia coli ATCC […] by CLSI M7-A7 agar dilution method
Escherichia coli [20] = test: Antibacterial activity against Escherichia coli IH3080 assessed as growth inhibition at 10 ug after 18 hrs by […] in presence of 1 ug/ml rifampin
Escherichia coli [21] = test: Antibacterial activity against Escherichia coli IH3080 assessed as growth inhibition at 10 ug after 18 hrs by […]
Candida albicans = test: Antibacterial activity against Candida albicans ATCC 28366 by CLSI M7-A7 agar dilution method
Staphylococcus aureus = test: Antibacterial activity against Staphylococcus aureus ATCC 25923 by CLSI M7-A7 agar dilution method
Summary of the method: (§5)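 Agar dilution on Mueller-Hinton agar with test substance at 0.25 to 32 μg/ml in twofold steps. Spots of about 10^4 CFU applied with a multipoint inoculator.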

Escherichia coli [22] = test: Antibacterial activity against Escherichia coli SC 9253 by CLSI M7-A7 agar dilution method; summary of the method: as §5
Escherichia coli [23] = test: Antibacterial activity against Escherichia coli SC 9252 by CLSI M7-A7 agar dilution method
Pseudomonas aeruginosa [24] = test: Antibacterial activity against Pseudomonas aeruginosa ATCC 27853 by CLSI M7-A7 agar dilution method; summary of the method: as §5
Acinetobacter baumannii [25] = test: Antibacterial activity against Acinetobacter baumannii by CLSI M7-A7 agar dilution method
Serratia marcescens = test: Antibacterial activity against Serratia marcescens ATCC 8100 by CLSI M7-A7 agar dilution method; summary of the method: as §5
Acinetobacter baumannii [26] = test: Antibacterial activity against Acinetobacter baumannii ATCC 19606 by CLSI M7-A7 agar dilution method
Citrobacter freundii = test: Antibacterial activity against Citrobacter freundii ATCC 8090 by CLSI M7-A7 agar dilution method
Enterobacter cloacae [27] = test: Antibacterial activity against Enterobacter cloacae by CLSI M7-A7 agar dilution method
Enterobacter cloacae [28] = test: Antibacterial activity against Enterobacter cloacae CCUG52947 by CLSI M7-A7 agar dilution method
Enterobacter cloacae [29] = test: Antibacterial activity against Enterobacter cloacae ATCC 23355 by CLSI M7-A7 agar dilution method
Klebsiella oxytoca [30] = test: Antibacterial activity against Klebsiella oxytoca CCUG51683 by CLSI M7-A7 agar dilution method; summary of the method: as §5
Klebsiella oxytoca [31] = test: Antibacterial activity against Klebsiella oxytoca ATCC 13182 by CLSI M7-A7 agar dilution method; summary of the method: as §5
Klebsiella pneumoniae [32] = test: Antibacterial activity against Klebsiella pneumoniae by CLSI M7-A7 agar dilution method; summary of the method: as §5
Escherichia coli [33] = test: Antibacterial activity against Escherichia coli by CLSI M7-A7 agar dilution method; summary of the method: as §5
Klebsiella pneumoniae [34] = test: Antibacterial activity against Klebsiella pneumoniae CCUG45421 by CLSI M7-A7 agar dilution method; summary of the method: as §5
Escherichia coli [35] = test: Antibacterial activity against Escherichia coli IH3080 by CLSI M7-A7 agar dilution method

SMILES: C[C@@H](O)[C@H]1C(=O)N2C(C(=O)O)=C(S[C@@H]3CN[C@H](C(=O)N(C)C)C3)[C@H](C)[C@H]12 [MEROPENEM]
MIC (Pseudomonas aeruginosa [1]): 0.25 µg/mL
MIC (Pseudomonas aeruginosa [2]): 0.25 µg/mL
MIC (Pseudomonas aeruginosa [3]): 0.25 µg/mL (≈ 0.652 µM)
fractional inhibitory concentration index (FICI) (Acinetobacter baumannii [4]): 0.281
MIC (Acinetobacter baumannii [5]): 0.38 µg/mL
MIC (Acinetobacter baumannii [6]): 1 µg/mL
MIC (Acinetobacter baumannii [7]): 6 µg/mL
MIC (Acinetobacter baumannii [8]): > 32 µg/mL
MIC (Acinetobacter baumannii [9]): 32 µg/mL
fractional inhibitory concentration index (FICI) (Acinetobacter baumannii [10]): 0.5
MIC (Acinetobacter baumannii [11]): 0.125 µg/mL
MIC (Acinetobacter baumannii [12]): 0.25 µg/mL
MIC (Acinetobacter baumannii [13]): 0.5 µg/mL
MIC (Acinetobacter baumannii [14]): 1 µg/mL
MIC (Acinetobacter baumannii [15]): 1 µg/mL (≈ 2.61 µM)
MIC (Pseudomonas aeruginosa [16]): 0.25 µg/mL
MIC (Pseudomonas aeruginosa [17]): 0.25 µg/mL
MIC (Pseudomonas aeruginosa [18]): 0.25 µg/mL

MIC (Pseudomonas aeruginosa [1]): > 256 µg/mL
MIC (Pseudomonas aeruginosa [2]): > 256 µg/mL
MIC (Pseudomonas aeruginosa [3]): > 256 µg/mL
MIC (Acinetobacter baumannii [5]): 1 µg/mL
MIC (Acinetobacter baumannii [6]): 3 µg/mL
MIC (Acinetobacter baumannii [7]): 12 µg/mL
MIC (Acinetobacter baumannii [8]): > 256 µg/mL
MIC (Acinetobacter baumannii [9]): 32 µg/mL
MIC (Acinetobacter baumannii [11]): 1 µg/mL
MIC (Acinetobacter baumannii [12]): 4 µg/mL
MIC (Acinetobacter baumannii [13]): 12 µg/mL
MIC (Acinetobacter baumannii [14]): 32 µg/mL
MIC (Acinetobacter baumannii [15]): > 256 µg/mL
MIC (Pseudomonas aeruginosa [16]): > 256 µg/mL
MIC (Pseudomonas aeruginosa [17]): > 256 µg/mL
MIC (Pseudomonas aeruginosa [18]): 192 µg/mL
SMILES: CC(=O)O[C@H]1C[C@@]2(C)[C@@H](C[C@@H](O)[C@H]3[C@@]4(C)CC[C@@H](O)[C@@H](C)[C@@H]4CC[C@@]32C)/C1=C(\CCC=C(C)C)C(=O)O [FUSIDIC ACID]
fractional inhibitory concentration index (FICI) (Acinetobacter baumannii [4]): <=0.172
fractional inhibitory concentration index (FICI) (Acinetobacter baumannii [10]): <=0.172

MIC (Escherichia coli [19]): 2 µg/mL (≈ 1.81 µM)
MIC (Candida albicans): > 32 µg/mL
MIC (Staphylococcus aureus): > 32 µg/mL
MIC (Escherichia coli [22]): 16 µg/mL (≈ 14.5 µM)
MIC (Escherichia coli [23]): 8 µg/mL (≈ 7.24 µM)
MIC (Pseudomonas aeruginosa [24]): 4 µg/mL (≈ 3.62 µM)
MIC (Acinetobacter baumannii [25]): 2 µg/mL (≈ 1.81 µM)
MIC (Serratia marcescens): > 32 µg/mL
MIC (Acinetobacter baumannii [26]): 4 µg/mL (≈ 3.62 µM)
MIC (Citrobacter freundii): 2 µg/mL (≈ 1.81 µM)
MIC (Enterobacter cloacae [27]): 2 µg/mL (≈ 1.81 µM)
MIC (Enterobacter cloacae [28]): 2 µg/mL (≈ 1.81 µM)
MIC (Enterobacter cloacae [29]): 2 µg/mL (≈ 1.81 µM)
MIC (Klebsiella oxytoca [30]): 2 µg/mL (≈ 1.81 µM)
MIC (Klebsiella oxytoca [31]): 2 µg/mL (≈ 1.81 µM)
MIC (Klebsiella pneumoniae [32]): 2 µg/mL (≈ 1.81 µM)
MIC (Escherichia coli [33]): 1 µg/mL (≈ 0.906 µM)
MIC (Klebsiella pneumoniae [34]): 4 µg/mL (≈ 3.62 µM)
MIC (Escherichia coli [35]): 2 µg/mL (≈ 1.81 µM)
SMILES: CCCCCCCCCC(=O)N[C@H](C(=O)N[C@H](CO)C(=O)N[C@H]1CCNC(=O)[C@H]([C@@H](C)O)NC(=O)[C@H](CCN)NC(=O)[C@H](CCN)NC(=O)[C@H](CC(C)C)NC(=O)[C@@H](Cc2ccccc2)NC(=O)[C@H](CCN)NC1=O)[C@@H](C)O (Decanoyl-T[dS][Dab][Dab][dF]L[Dab][Dab]T; lactam 3-C)
inhibition zone (IZ) (Escherichia coli [20]): 150 mm2
inhibition zone (IZ) (Escherichia coli [21]): 130 mm2
